# Laboratory results published in ChEMBL document CHEMBL1629684, “Effects of ravuconazole treatment on parasite load and immune response in dogs experimentally infected with Trypanosoma cruzi” (Antimicrob Agents Chemother, 2010).
# Calls of active or inactive are those of the source.
# Legend:
# Canis familiaris [1] = assay: Immunostimulatory activity in mongrel dog infected with Trypanosoma cruzi Berenice-78 assessed as production of antibody IgG at 7 mg/kg, po BID for 90 days measured after 6 months by ELISA; format: functional, organism-based; parameters: dose 7 mg/kg; settings: Canis lupus familiaris
# Procedure, shortened: (§1)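 Serum was taken before inoculation and then monthly until 6 months posttreatment, and stored at −80°C. ELISA plates were coated with alkaline extract of Y-strain parasites grown to exponential phase in LIT medium. Bound total IgG or IgG2 was detected with peroxidase-labeled anti-dog conjugates and read at 490 nm. Cutoff was the mean absorbance of 10 uninfected dogs plus 2 SD.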
# Trypanosoma cruzi [2] = assay: Antimicrobial activity against Trypanosoma cruzi Y infected in mongrel dog assessed as survival of dog at 12 mg/kg, po BID started 12 to 22 days postinfection measured after 1 day; format: functional
# Procedure, shortened: (§2)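 Four-month-old mongrel dogs (five per group) received 2.0 × 10^3 Y or Berenice-78 bloodstream trypomastigotes/kg. Oral dosing began 12–22 days postinfection, when parasitemia was detected by fresh blood examination: 12 mg/kg q12h for 90 days, or 7 mg/kg q12h for 60 days. Ear-vein blood was checked from day 10. Mortality was expressed as the cumulative percentage of dead animals.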
# Trypanosoma cruzi [3] = assay: Antitrypanosomal activity against Trypanosoma cruzi Y infected in mongrel dog assessed as reduction in IL10 production in right atrium at 7 mg/kg, po BID after 180 days by semiquantitative RT-PCR; settings: Cardiac atrium
# Trypanosoma cruzi [4] = assay: Antimicrobial activity against Trypanosoma cruzi Y infected in mongrel dog assessed as parasite level in blood of dog at 7 mg/kg, po BID started 12 to 22 days postinfection measured after 30 days by PCR analysis; format: functional
# Procedure, shortened: (§3)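 Blood PCR for T. cruzi on treated dogs (n = 5 per group) at 1 and 6 months posttreatment. Each reaction took 2 μl blood DNA template in Tris-HCl pH 9.0, 75 mM KCl, 3.5 mM MgCl2 and 0.2 mM dNTPs. Cycling was 95°C 5 min, then 2 cycles annealing at 30°C, 33 cycles at 40°C, and 72°C 5 min. Products were run on 6% polyacrylamide and silver stained. Reported as rate of positive animals.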
# Trypanosoma cruzi [5] = assay: Antimicrobial activity against Trypanosoma cruzi Berenice-78 infected in mongrel dog assessed as suppression of microbial proliferation at 12 mg/kg, po BID started 12 to 22 days postinfection measured after 1 day; format: functional, organism-based; parameters: dose 12 mg/kg
# Procedure, shortened: (§4)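 Mongrel dogs, 4 months old, dewormed and vaccinated, were inoculated with 2.0 × 10^3 bloodstream trypomastigotes/kg. Oral b.i.d. (q12h) dosing began 12 to 22 days postinfection, once parasitemia appeared. Dosing ran 90 days at 12 mg/kg and 60 days at 7 mg/kg, with 5 dogs per group. Parasitemia was read by fresh-blood examination of marginal ear vein blood from day 10 of infection until parasites were undetectable.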
# Canis familiaris [6] = assay: Immunostimulatory activity in mongrel dog infected with Trypanosoma cruzi Y assessed as production of antibody IgG2 at 7 mg/kg, po BID for 90 days measured after 6 months by ELISA; format: functional, organism-based; parameters: dose 7 mg/kg; settings: Canis lupus familiaris, in the assay text read “for 60 days” for “for 90 days”; procedure, shortened: as §1
# Canis familiaris [7] = assay: Immunostimulatory activity in mongrel dog infected with Trypanosoma cruzi Berenice-78 assessed as production of antibody IgG2 at 12 mg/kg, po BID for 90 days measured up to 30 days by ELISA; format: functional, organism-based; parameters: dose 12 mg/kg; settings: Canis lupus familiaris; procedure, shortened: as §1
# Canis familiaris [8] = assay: Toxicity in mongrel dog infected with Trypanosoma cruzi Y assessed as weight loss at 7 mg/kg, po BID for 90 days started 12 to 22 days postinfection measured after 6 months; format: organism-based, Canis lupus familiaris; parameters: dose 7 mg/kg, route oral; settings: in vivo, 4383 h
# Procedure, shortened: (§5)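 Body weight gain, in kg, was recorded for infected dogs 1 day and 6 months after the end of oral b.i.d. treatment. Treated animals were compared with infected untreated and noninfected control groups.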
# Canis familiaris [9] = assay: Toxicity in mongrel dog infected with Trypanosoma cruzi Berenice-78 assessed as weight loss at 7 mg/kg, po BID for 90 days started 12 to 22 days postinfection measured after 6 months; format: organism-based, Canis lupus familiaris; parameters: dose 7 mg/kg, route oral; settings: in vivo, 4383 h; procedure, shortened: as §5
# Canis familiaris [10] = assay: Toxicity in mongrel dog infected with Trypanosoma cruzi Berenice-78 assessed as weight loss at 12 mg/kg, po BID for 90 days started 12 to 22 days postinfection measured after 6 months; format: organism-based, Canis lupus familiaris; parameters: dose 12 mg/kg, route oral; settings: in vivo, 4383 h; procedure, shortened: as §5
# Trypanosoma cruzi [11] = assay: Antimicrobial activity against Trypanosoma cruzi Berenice-78 infected in mongrel dog assessed as suppression of microbial proliferation at 7 mg/kg, po BID started 12 to 22 days postinfection measured after 1 day; format: functional, organism-based; parameters: dose 7 mg/kg; procedure, shortened: as §4
# Trypanosoma cruzi [12] = assay: Antimicrobial activity against Trypanosoma cruzi Y infected in mongrel dog assessed as suppression of microbial proliferation at 7 mg/kg, po BID started 12 to 22 days postinfection measured after 1 day; format: functional, organism-based; parameters: dose 7 mg/kg; procedure, shortened: as §4
# Trypanosoma cruzi [13] = assay: Antimicrobial activity against Trypanosoma cruzi Y infected in mongrel dog assessed as survival of dog at 7 mg/kg, po BID started 12 to 22 days postinfection measured after 1 day; format: functional; procedure, shortened: as §2
# Canis familiaris [14] = assay: Toxicity in mongrel dog infected with Trypanosoma cruzi Y assessed as weight loss at 12 mg/kg, po BID for 90 days started 12 to 22 days postinfection measured after 6 months; format: organism-based, Canis lupus familiaris; parameters: dose 12 mg/kg, route oral; settings: in vivo, 4383 h; procedure, shortened: as §5
# Trypanosoma cruzi [15] = assay: Antimicrobial activity against Trypanosoma cruzi Y infected in mongrel dog assessed as suppression of microbial proliferation at 12 mg/kg, po BID started 12 to 22 days postinfection measured after 1 day; format: functional, organism-based; parameters: dose 12 mg/kg; procedure, shortened: as §4
# Trypanosoma cruzi [16] = assay: Antitrypanosomal activity against Trypanosoma cruzi Y infected in mongrel dog assessed as reduction in INFgamma production in right atrium at 7 mg/kg, po BID after 180 days by semiquantitative RT-PCR; settings: Cardiac atrium
# Canis familiaris [17] = assay: Immunostimulatory activity in mongrel dog infected with Trypanosoma cruzi Y assessed as production of antibody IgG at 12 mg/kg, po BID for 90 days measured after 6 months by ELISA; format: functional, organism-based; parameters: dose 12 mg/kg; settings: Canis lupus familiaris; procedure, shortened: as §1
# Trypanosoma cruzi [18] = assay: Antitrypanosomal activity against Trypanosoma cruzi Y infected in mongrel dog assessed as reduction in INFgamma production in right atrium at 7 mg/kg, po BID after 180 days by semiquantitative RT-PCR; format: functional, organism-based; parameters: dose 7 mg/kg; settings: Cardiac atrium
# Procedure, shortened: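 Dogs were euthanized 6 months after the end of treatment. RNA was extracted from the right atrium with acid guanidinium thiocyanate-phenol-chloroform. One microgram was DNase treated and reverse transcribed with oligo(dT) for 1 h at 42°C. IFN-γ or IL-10 cDNA was amplified with 1.5 mM MgCl2: 94°C 5 min, n cycles of 94/57/72°C, final extension 72°C 6 min. Expression was scored semiquantitatively against infected untreated and noninfected dogs.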
# Trypanosoma cruzi [19] = assay: Antimicrobial activity against Trypanosoma cruzi Berenice-78 infected in mongrel dog assessed as survival of dog at 12 mg/kg, po BID started 12 to 22 days postinfection measured after 1 day; format: functional; procedure, shortened: as §2
# Canis familiaris [20] = assay: Toxicity in mongrel dog infected with Trypanosoma cruzi Berenice-78 assessed as weight loss at 7 mg/kg, po BID for 90 days started 12 to 22 days postinfection measured after 1 day; format: organism-based, Canis lupus familiaris; parameters: dose 7 mg/kg, route oral; settings: in vivo, 24 h; procedure, shortened: as §5
# Canis familiaris [21] = assay: Immunostimulatory activity in mongrel dog infected with Trypanosoma cruzi Berenice-78 assessed as production of antibody IgG2 at 7 mg/kg, po BID for 90 days measured after 6 months by ELISA; format: functional, organism-based; parameters: dose 7 mg/kg; settings: Canis lupus familiaris, in the assay text read “for 60 days” for “for 90 days”; procedure, shortened: as §1
# Canis familiaris [22] = assay: Immunostimulatory activity in mongrel dog infected with Trypanosoma cruzi Y assessed as production of antibody IgG at 7 mg/kg, po BID for 90 days measured after 6 months by ELISA; format: functional, organism-based; parameters: dose 7 mg/kg; settings: Canis lupus familiaris, in the assay text read “for 60 days” for “for 90 days”; procedure, shortened: as §1
# Trypanosoma cruzi [23] = assay: Antimicrobial activity against Trypanosoma cruzi Berenice-78 infected in mongrel dog assessed as survival of dog at 7 mg/kg, po BID started 12 to 22 days postinfection measured after 1 day; format: functional; procedure, shortened: as §2
# Canis familiaris [24] = assay: Immunostimulatory activity in mongrel dog infected with Trypanosoma cruzi Berenice-78 assessed as production of antibody IgG2 at 12 mg/kg, po BID for 90 days measured after 6 months by ELISA; format: functional, organism-based; parameters: dose 12 mg/kg; settings: Canis lupus familiaris; procedure, shortened: as §1
# Canis familiaris [25] = assay: Immunostimulatory activity in mongrel dog infected with Trypanosoma cruzi Berenice-78 assessed as production of antibody IgG at 12 mg/kg, po BID for 90 days measured up to 30 days by ELISA; format: functional, organism-based; parameters: dose 12 mg/kg; settings: Canis lupus familiaris; procedure, shortened: as §1
# Canis familiaris [26] = assay: Immunostimulatory activity in mongrel dog infected with Trypanosoma cruzi Berenice-78 assessed as production of antibody IgG at 7 mg/kg, po BID for 90 days measured up to 30 days by ELISA; format: functional, organism-based; parameters: dose 7 mg/kg; settings: Canis lupus familiaris; procedure, shortened: as §1
# Trypanosoma cruzi [27] = assay: Antimicrobial activity against Trypanosoma cruzi Berenice-78 infected in mongrel dog assessed as parasite level in blood of dog at 7 mg/kg, po BID started 12 to 22 days postinfection measured after 30 days by PCR analysis; format: functional; procedure, shortened: as §3
# Canis familiaris [28] = assay: Toxicity in mongrel dog infected with Trypanosoma cruzi Berenice-78 assessed as weight loss at 12 mg/kg, po BID for 90 days started 12 to 22 days postinfection measured after 1 day; format: organism-based, Canis lupus familiaris; parameters: dose 12 mg/kg, route oral; settings: in vivo, 24 h; procedure, shortened: as §5
# Canis familiaris [29] = assay: Immunostimulatory activity in mongrel dog infected with Trypanosoma cruzi Y assessed as production of antibody IgG2 at 12 mg/kg, po BID for 90 days measured after 6 months by ELISA; format: functional, organism-based; parameters: dose 12 mg/kg; settings: Canis lupus familiaris; procedure, shortened: as §1
# Canis familiaris [30] = assay: Immunostimulatory activity in mongrel dog infected with Trypanosoma cruzi Berenice-78 assessed as production of antibody IgG2 at 7 mg/kg, po BID for 90 days measured up to 30 days by ELISA; format: functional, organism-based; parameters: dose 7 mg/kg; settings: Canis lupus familiaris; procedure, shortened: as §1
# Canis familiaris [31] = assay: Immunostimulatory activity in mongrel dog infected with Trypanosoma cruzi Berenice-78 assessed as production of antibody IgG at 12 mg/kg, po BID for 90 days measured after 6 months by ELISA; format: functional, organism-based; parameters: dose 12 mg/kg; settings: Canis lupus familiaris; procedure, shortened: as §1
compound,measurement,setting,value
O=C(Cn1ccnc1[N+](=O)[O-])NCc1ccccc1 [BENZNIDAZOLE],Activity,Canis familiaris [1],Active
same,Activity,Trypanosoma cruzi [2],100%
same,Activity,Trypanosoma cruzi [3],Active
same,Activity,Trypanosoma cruzi [4],0%
same,Activity,Trypanosoma cruzi [5],Non-toxic
same,Activity,Canis familiaris [6],Active
same,Activity,Canis familiaris [7],Active
same,Activity,Canis familiaris [8],Non-toxic
same,Activity,Canis familiaris [9],Non-toxic
same,Activity,Canis familiaris [10],Non-toxic
same,Activity,Trypanosoma cruzi [11],Non-toxic
same,Activity,Trypanosoma cruzi [12],Non-toxic
same,Activity,Trypanosoma cruzi [13],100%
same,Activity,Canis familiaris [14],Non-toxic
same,Activity,Trypanosoma cruzi [15],Non-toxic
same,Activity,Trypanosoma cruzi [16],Active
same,Activity,Canis familiaris [17],Active
same,Activity,Trypanosoma cruzi [18],Active
same,Activity,Trypanosoma cruzi [19],100%
same,Activity,Canis familiaris [20],Toxic
same,Activity,Canis familiaris [21],Active
same,Activity,Canis familiaris [22],Active
same,Activity,Trypanosoma cruzi [23],100%
same,Activity,Canis familiaris [24],Active
same,Activity,Canis familiaris [25],Active
same,Activity,Canis familiaris [26],Active
same,Activity,Trypanosoma cruzi [27],0%
same,Activity,Canis familiaris [28],Toxic
same,Activity,Canis familiaris [29],Active
same,Activity,Canis familiaris [30],Active
same,Activity,Canis familiaris [31],Active
